From PubChem BioAssay
CHOP inh: inhibitors of CHOP promoter induction, primary screen, cell-based, unfolded protein response, luciferase reporter; CHO-K1 CHOP-promoter luciferase, tunicamycin-induced, 15-18 h; inhibition, % at 10 µM; 220,000 compounds, 3.8% hits;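 active = compounds that reduced the stress-induced luciferase reporter signal by more than about 70% of percent inhibition, limit read from the data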;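 also: 0% = tunicamycin plus vehicle and 100% = wells without tunicamycin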
Dynein cargo inh: inhibitors of GR-EGFP nuclear translocation, primary screen, dynein cargo transport inhibitor project, imaging, high-content, 3617.4 mouse cells; test concentration mostly 20 µM; stimulated with dexamethasone, 1 µM; stronger effect = lower value; AID 1381, 2008; z-score, hits read low; 220,000 compounds, 0.47% hits;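 active = plate z-score of nuclear minus cytoplasmic receptor signal below a set negative limit, without overly bright fluorescence or cell loss, cut at about -3.5 in these data, passing the limit was not always enough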;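 also: z-score of nuclear minus cytoplasmic ring GR-EGFP intensity difference per well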
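medium = tetracycline-free induction medium containing charcoal-stripped FBS | probe or stimulus = dexamethasone, 1.0 µM final | timing = 48 h induction, then 1 h compound, then 30 min agonist, 37 °C | detection = automated 10x imaging of fixed Hoechst-stained cells | read-out basis = nuclear versus cytoplasmic GR-EGFP signal, averaged per well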
Autophagy mod: autophagy modulators in MEF cells, primary screen, imaging, high-content, MEF GFP-LC3 | 190,000 compounds, 0.98% hits | calls only at 10 µM (by protocol) | MEF GFP-LC3 puncta imaging; test concentration mostly 10 µM;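 active = percentage of spot-positive cells more than 3 SD above its plate mean, without a fluorescence outlier flag or 80% toxicity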;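 also: spot-positive cell cutoff set from DMSO-treated cells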
MT stabilize HCS: microtubule stabilizers in HeLa cells, primary screen, imaging, high-content imaging. 200,000 compounds, 0.83% hits. % tubulin-high responders, % at 10 µM. HeLa tubulin immunostaining HCS, 24 h; share of cells brighter than vehicle mean+2SD;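 active = plate Z-score above 3 for both tubulin-high and condensed-nucleus cell shares, with cell loss under 80%, at 10 µM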;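 also: anti alpha tubulin signal scored within the nucleus-defined area of each cell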
L major viab: Leishmania major promastigote growth inhibition, primary screen | Leishmania major promastigotes, resazurin fluorescence viability | AID 1063, 2008 | inhibition, % at 10 µM | 200,000 compounds, 9% hits; in the data active = inhibition above about 50%;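 also: promastigotes grown with compound for 44 hours at 28 °C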
bCat nuc transl: modulators of beta-catenin nuclear translocation, primary screen, imaging, HeLa cells, immunofluorescence, high-content | nuclear translocation activity, % at 5 µM | 190,000 compounds, 0.3% hits;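 active = nuclear translocation activity above 50% at 5 µM, with a well cell count of 50 or more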;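 also: per-cell ratio of nuclear to cytoplasmic median beta-catenin stain intensity; plate controls were DMSO negative control for no effect and GSK-3 inhibitor IX positive control for full effect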
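Test system: human HeLa cell line; Doses: 5 µM primary, 0.02–20 µM confirmation; Incubation: 24 h compound exposure, 37°C; Detection: beta-catenin immunofluorescence imaging with DAPI; Read-out: beta-catenin nuclear/cytoplasmic ratio, % activation.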
An asterisk follows results filed as active; i = inactive; nt = no result given; + = active, no number. Only some compounds are listed: those with a hit (about 12% of all), similar ones and a draw of the others.

SMILES	CHOP inh	Dynein cargo inh	Autophagy mod	MT stabilize HCS	L major viab	bCat nuc transl
COc1ccccc1-c1nnc2n1N=C(c1ccc(O)c(O)c1)CS2	-34	-0.62	i	21*	3	41
CCn1c(=O)[nH]c(=O)c2c(N)c(C(=O)c3cc(F)ccc3F)sc21	17	-0.18	nt	nt	nt	0
CCn1c(C)nc2cc(C(=O)N/N=C(\C)c3ccc(OC)cc3O)ccc21	42	0.26	i	3	38	2
CC(=O)c1cc(F)ccc1OCC(=O)N1CCN(c2ccc(F)cc2)CC1	0	-1.1	i	2	-5	-1
COc1ccc(/C=C(/NC(=O)c2ccccc2)c2nc3ccccc3[nH]2)cc1OC	-7	1.5	i	2	1	-1
O=C1CCC(=O)N1c1ccc(NCc2ccccc2Cl)c([N+](=O)[O-])c1	32	0.88	i	3	67*	-2
Cc1ccc(NC(=O)CCSc2nnc(-c3ccco3)o2)cc1	32	0.47	i	5	-1	5
Cc1ccc(OCc2nnc(SCc3ccc(C#N)cc3)n2-c2ccc(C)cc2)cc1	55	-0.55	i	2	100*	1
CN(C)c1oc(-c2ccccc2Cl)nc1C#N	4	-0.21	i	1	2	0
O=C1c2ccccc2C(=O)N1CCCCN(C(=O)c1cc([N+](=O)[O-])ccc1Cl)c1ccc(Cl)cc1	-15	-0.59	i	2	58*	0
O=C(/C=C/NNC(=O)c1ccccc1)c1ccc([N+](=O)[O-])cc1	38	-0.36	i	2	79*	1
CCCC(=O)Nc1nc2ccc3nc(C)sc3c2s1	75*	-0.027	i	3	11	-10
CCOc1ccccc1N1CCN(C/C=C/c2ccc(N(C)C)cc2)CC1	24	-0.32	i	3	8	-5
CCCc1cc(=O)[nH]c(SCC(=O)Nc2cc(C)on2)n1	-36	0.45	i	3	-7	-2
c1ccc2c(Nc3ccc4c(c3)OCCO4)c3c(nc2c1)CCCC3	-16	-1	i	4	99*	1
C/C(=N\NC(=O)CNC(=O)C(c1ccccc1)c1ccccc1)c1ccc(C(C)(C)C)cc1	86*	0.27	i	2	2	0
CC(C)(C)CC(=O)NCCCCCCNC(=O)CC(C)(C)C	13	-1.2	i	2	-3	-3
COC(=O)c1c(-c2ccccc2)csc1NC1=NS(=O)(=O)c2ccccc21	-47	0.33	i	3	89*	nt
COc1ccc(S(=O)(=O)N2CCC(N3CCN(Cc4ccccc4)CC3)CC2)cc1	34	-0.16	i	3	87*	2
c1ccc(OCc2noc(CN3CC[C@@H]4CCCC[C@H]4C3)n2)cc1	75*	-0.37	i	2	-8	1
O=C(c1cc2ccccc2oc1=O)N(Cc1cccc(Br)c1)C1CCS(=O)(=O)C1 (centres undefined)	-10	-0.18	nt	nt	nt	-3
O=C(Nc1ccc(S(=O)(=O)Nc2nccs2)cc1)c1ccc(=O)[nH]c1	12	-0.83	i	2	-6	0
CN1CCN(c2cc(=O)n(C3CCCCC3)c(=O)[nH]2)CC1	9	2.8	i	5	-2	-1
Cc1ccc(C2Oc3ccccc3C3=C2C(c2cccs2)n2ncnc2N3)cc1 (centres undefined)	34	-0.28	i	32*	51*	16
CCOc1ccc(-n2c(SCc3nc(-c4cccs4)no3)nnc2-c2ccncc2)cc1	14	0.59	i	4	62*	nt
CCOc1ccc2nc(N3CCCC(C(=O)NCCCN4CCOCC4)C3)sc2c1 (centres undefined)	-23	0.73	+	5	-8	-1
O=C(NCC1CCCO1)C1CCN(C2CCN(C3CCCCCC3)CC2)CC1 (centres undefined)	20	1.2	i	3	5	0
COc1cc(NS(=O)(=O)c2ccc(NC(C)=O)cc2)nc(OC)n1	30	1.8	i	1	-2	2
Cc1ccc(C(C(=O)NCC2CCCO2)N(Cc2ccccc2)C(=O)c2ccc(-c3ccccc3)[nH]2)o1 (centres undefined)	-2	-1.2	i	3	53*	4
Cc1nn(-c2nc3ccccc3[nH]2)c(N)c1-c1ccccc1	9	-0.67	i	4	91*	0
